Laboratory results reported in ChEMBL document CHEMBL3797186, “Single Residue Substitutions That Confer Voltage-Gated Sodium Ion Channel Subtype Selectivity in the NaV1.7 Inhibitory Peptide GpTx-1” (J Med Chem, 2016).
Positions of bridges follow the written chain, without caps; N, C: chain ends. Residues, ends and D or L forms follow the SMILES beside them.

The compounds below were run against Sodium channel protein type 5 subunit alpha (Homo sapiens, UniProt Q14524) (assay: Inhibition of human Nav1.5 expressed in HEK293 cells assessed as inward peak current by ion-works quattro patch clamp electrophysiology method).
Sequence of Sodium channel protein type 5 subunit alpha (Q14524 whole entry): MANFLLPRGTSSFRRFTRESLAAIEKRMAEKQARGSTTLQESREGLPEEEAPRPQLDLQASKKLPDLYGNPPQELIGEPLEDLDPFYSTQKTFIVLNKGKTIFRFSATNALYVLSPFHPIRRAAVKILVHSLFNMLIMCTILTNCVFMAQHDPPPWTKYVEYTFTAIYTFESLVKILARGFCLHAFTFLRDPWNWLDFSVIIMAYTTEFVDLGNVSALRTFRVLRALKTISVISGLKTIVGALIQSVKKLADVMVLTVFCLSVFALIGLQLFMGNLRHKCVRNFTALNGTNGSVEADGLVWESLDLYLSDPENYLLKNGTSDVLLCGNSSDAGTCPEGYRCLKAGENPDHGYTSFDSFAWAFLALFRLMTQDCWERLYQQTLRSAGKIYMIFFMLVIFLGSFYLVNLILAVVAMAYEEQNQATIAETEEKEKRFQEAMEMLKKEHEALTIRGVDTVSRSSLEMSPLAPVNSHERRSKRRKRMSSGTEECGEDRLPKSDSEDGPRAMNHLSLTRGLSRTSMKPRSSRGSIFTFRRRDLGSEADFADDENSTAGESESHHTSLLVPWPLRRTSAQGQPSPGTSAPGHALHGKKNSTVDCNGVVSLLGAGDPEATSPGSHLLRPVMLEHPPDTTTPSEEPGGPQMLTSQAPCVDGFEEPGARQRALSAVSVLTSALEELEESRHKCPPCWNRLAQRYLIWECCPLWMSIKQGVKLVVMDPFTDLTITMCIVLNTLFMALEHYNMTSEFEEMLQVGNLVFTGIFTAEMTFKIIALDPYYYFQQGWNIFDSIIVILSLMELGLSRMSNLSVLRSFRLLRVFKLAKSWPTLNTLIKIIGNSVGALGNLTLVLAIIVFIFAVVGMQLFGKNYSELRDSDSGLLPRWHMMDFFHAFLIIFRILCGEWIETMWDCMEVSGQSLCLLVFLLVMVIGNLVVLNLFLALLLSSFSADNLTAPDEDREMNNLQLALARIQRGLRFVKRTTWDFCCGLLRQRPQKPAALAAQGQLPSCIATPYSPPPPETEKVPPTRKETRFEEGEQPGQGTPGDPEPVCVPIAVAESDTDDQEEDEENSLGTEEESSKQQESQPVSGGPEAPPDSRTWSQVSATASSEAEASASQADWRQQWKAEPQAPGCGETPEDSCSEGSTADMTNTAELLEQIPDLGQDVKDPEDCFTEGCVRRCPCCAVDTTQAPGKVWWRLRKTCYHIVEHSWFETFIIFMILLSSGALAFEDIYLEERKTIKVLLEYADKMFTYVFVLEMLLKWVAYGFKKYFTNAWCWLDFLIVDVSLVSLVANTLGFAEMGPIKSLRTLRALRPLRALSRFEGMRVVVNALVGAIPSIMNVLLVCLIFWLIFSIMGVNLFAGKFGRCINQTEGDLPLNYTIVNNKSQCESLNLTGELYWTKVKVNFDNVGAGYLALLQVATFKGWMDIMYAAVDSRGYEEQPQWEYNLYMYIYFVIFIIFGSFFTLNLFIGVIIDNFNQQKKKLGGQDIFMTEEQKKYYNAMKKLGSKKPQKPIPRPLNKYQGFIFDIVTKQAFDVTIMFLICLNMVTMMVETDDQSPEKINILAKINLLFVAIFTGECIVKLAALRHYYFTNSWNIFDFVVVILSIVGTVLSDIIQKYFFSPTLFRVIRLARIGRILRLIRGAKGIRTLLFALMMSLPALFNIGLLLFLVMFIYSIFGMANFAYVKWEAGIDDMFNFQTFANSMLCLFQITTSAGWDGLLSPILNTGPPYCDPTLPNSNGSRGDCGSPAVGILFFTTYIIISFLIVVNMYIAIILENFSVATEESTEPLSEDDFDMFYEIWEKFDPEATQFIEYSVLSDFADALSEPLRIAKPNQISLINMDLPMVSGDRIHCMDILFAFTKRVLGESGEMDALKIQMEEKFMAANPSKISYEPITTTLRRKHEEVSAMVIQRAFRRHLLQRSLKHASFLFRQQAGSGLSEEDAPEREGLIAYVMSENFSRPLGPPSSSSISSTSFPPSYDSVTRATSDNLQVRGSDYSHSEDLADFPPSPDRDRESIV
Format: cell-based
Summary of the method: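 Stable HEK293 line expressing human NaV1.5, recorded by population patch clamp on the IonWorks Quattro.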

Point of comparison: `CC[C@H](C)[C@@H]1NC(=O)[C@@H]2CSSC[C@@H]3NC(=O)[C@H](C(C)C)NC(=O)[C@H](CC(C)C)NC(=O)[C@H](CC(N)=O)NC(=O)[C@@H]4CCCN4C(=O)[C@H](CCCNC(=N)N)NC(=O)[C@H](CSSC[C@H](NC(=O)[C@@H](N)CC(=O)O)C(=O)N[C@@H](CC(C)C)C(=O)NCC(=O)N[C@@H](Cc4ccccc4)C(=O)N[C@@H](Cc4cccc5ccccc45)C(=O)N[C@@H](CCCNC(=N)N)C(=O)N[C@@H](CCCCN)C(=O)N2)NC(=O)[C@H](CSSC[C@@H](C(=O)N[C@@H](CCCCN)C(=O)N[C@@H](Cc2ccc(O)cc2)C(=O)N[C@H](C(=O)N[C@@H](Cc2ccccc2)C(N)=O)C(C)C)NC(=O)[C@H](Cc2c[nH]c4ccccc24)NC(=O)[C@H](CCCCN)NC(=O)[C@H](Cc2cnc[nH]2)NC(=O)[C@H]([C@@H](C)O)NC(=O)[C@H](CCCNC(=N)N)NC(=O)[C@H](CO)NC3=O)NC(=O)[C@H](CCCCN)NC(=O)[C@H](CC(=O)O)NC(=O)[C@H](CC(N)=O)NC(=O)[C@H](CC(=O)O)NC(=O)[C@@H]2CCCN2C1=O`, IC50 2.3 µM. Against it:
- CSCC[C@@H]1NC(=O)[C@H](Cc2ccccc2)NC(=O)CNC(=O)[C@H](CC(C)C)NC(=O)[C@@H](NC(=O)[C@@H](N)CC(=O)O)CSSC[C@@H]2NC(=O)[C@@H]3CSSC[C@@H](C(=O)N[C@@H](CCCCN)C(=O)N[C@@H](Cc4ccc(O)cc4)C(=O)N[C@H](C(=O)N[C@@H](Cc4ccccc4)C(N)=O)C(C)C)NC(=O)[C@H](Cc4c[nH]c5ccccc45)NC(=O)[C@H](CCCCN)NC(=O)[C@H](Cc4cnc[nH]4)NC(=O)[C@H]([C@@H](C)O)NC(=O)[C@H](CCCNC(=N)N)NC(=O)[C@H](CO)NC(=O)[C@H](CSSC[C@H](NC(=O)[C@H](CCCCN)NC(=O)[C@H](CCCNC(=N)N)NC1=O)C(=O)N[C@@H](Cc1ccccc1)C(=O)N1CCC[C@H]1C(=O)N[C@@H](CC(=O)O)C(=O)N[C@@H](CC(N)=O)C(=O)N[C@@H](CC(=O)O)C(=O)N[C@@H](CCCCN)C(=O)N3)NC(=O)[C@H](C(C)C)NC(=O)[C@H](CC(C)C)NC(=O)[C@H](CC(N)=O)NC(=O)[C@@H]1CCCN1C(=O)[C@H](CCCNC(=N)N)NC2=O (H-DCLGFMRKCFPDNDKCCRPNLVCSRTHKWCKYVF-NH2; disulfide 2-17, 9-23, 16-30) — higher, > 5 µM
- CC[C@H](C)[C@@H]1NC(=O)[C@@H]2CSSC[C@@H]3NC(=O)[C@H](C(C)C)NC(=O)[C@H](CC(C)C)NC(=O)[C@H](CC(N)=O)NC(=O)[C@@H]4CCCN4C(=O)[C@H](CCCNC(=N)N)NC(=O)[C@H](CSSC[C@H](NC(=O)[C@@H](N)CCCCN)C(=O)N[C@@H](CC(C)C)C(=O)NCC(=O)N[C@@H](Cc4ccccc4)C(=O)N[C@@H](CCSC)C(=O)N[C@@H](CCCNC(=N)N)C(=O)N[C@@H](CCCCN)C(=O)N2)NC(=O)[C@H](CSSC[C@@H](C(=O)N[C@@H](CCCCN)C(=O)N[C@@H](Cc2ccc(O)cc2)C(=O)N[C@H](C(=O)N[C@@H](Cc2ccccc2)C(N)=O)C(C)C)NC(=O)[C@H](Cc2c[nH]c4ccccc24)NC(=O)[C@H](CCCCN)NC(=O)[C@H](Cc2cnc[nH]2)NC(=O)[C@H]([C@@H](C)O)NC(=O)[C@H](CCCNC(=N)N)NC(=O)[C@H](CO)NC3=O)NC(=O)[C@H](CCCCN)NC(=O)[C@H](CC(=O)O)NC(=O)[C@H](CC(N)=O)NC(=O)[C@H](CC(=O)O)NC(=O)[C@@H]2CCCN2C1=O (H-KCLGFMRKCIPDNDKCCRPNLVCSRTHKWCKYVF-NH2; disulfide 2-17, 9-23, 16-30) — higher, > 5 µM
- CC[C@H](C)[C@@H]1NC(=O)[C@@H]2CSSC[C@@H]3NC(=O)[C@H](C(C)C)NC(=O)[C@H](CC(C)C)NC(=O)[C@H](CC(N)=O)NC(=O)[C@@H]4CCCN4C(=O)[C@H](CCCNC(=N)N)NC(=O)[C@H](CSSC[C@H](NC(=O)[C@@H](N)CC(=O)O)C(=O)N[C@@H](CCCNC(=N)N)C(=O)NCC(=O)N[C@@H](Cc4ccccc4)C(=O)N[C@@H](CCSC)C(=O)N[C@@H](CCCNC(=N)N)C(=O)N[C@@H](CCCCN)C(=O)N2)NC(=O)[C@H](CSSC[C@@H](C(=O)N[C@@H](CCCCN)C(=O)N[C@@H](Cc2ccc(O)cc2)C(=O)N[C@H](C(=O)N[C@@H](Cc2ccccc2)C(N)=O)C(C)C)NC(=O)[C@H](Cc2c[nH]c4ccccc24)NC(=O)[C@H](CCCCN)NC(=O)[C@H](Cc2cnc[nH]2)NC(=O)[C@H]([C@@H](C)O)NC(=O)[C@H](CCCNC(=N)N)NC(=O)[C@H](CO)NC3=O)NC(=O)[C@H](CCCCN)NC(=O)[C@H](CC(=O)O)NC(=O)[C@H](CC(N)=O)NC(=O)[C@H](CC(=O)O)NC(=O)[C@@H]2CCCN2C1=O (H-DCRGFMRKCIPDNDKCCRPNLVCSRTHKWCKYVF-NH2; disulfide 2-17, 9-23, 16-30) — higher, > 5 µM
- CC[C@H](C)[C@@H]1NC(=O)[C@@H]2CSSC[C@@H]3NC(=O)[C@H](C(C)C)NC(=O)[C@H](CC(C)C)NC(=O)[C@H](CC(N)=O)NC(=O)[C@@H]4CCCN4C(=O)[C@H](CCCNC(=N)N)NC(=O)[C@H](CSSC[C@H](NC(=O)[C@@H](N)CC(=O)O)C(=O)N[C@@H](CC(C)C)C(=O)NCC(=O)N[C@@H](Cc4ccccc4)C(=O)N[C@@H](CCSC)C(=O)N[C@@H](CCCNC(=N)N)C(=O)N[C@@H](CCC(=O)O)C(=O)N2)NC(=O)[C@H](CSSC[C@@H](C(=O)N[C@@H](CCCCN)C(=O)N[C@@H](Cc2ccc(O)cc2)C(=O)N[C@H](C(=O)N[C@@H](Cc2ccccc2)C(N)=O)C(C)C)NC(=O)[C@H](Cc2c[nH]c4ccccc24)NC(=O)[C@H](CCCCN)NC(=O)[C@H](Cc2cnc[nH]2)NC(=O)[C@H]([C@@H](C)O)NC(=O)[C@H](CCCNC(=N)N)NC(=O)[C@H](CO)NC3=O)NC(=O)[C@H](CCCCN)NC(=O)[C@H](CC(=O)O)NC(=O)[C@H](CC(N)=O)NC(=O)[C@H](CC(=O)O)NC(=O)[C@@H]2CCCN2C1=O (H-DCLGFMRECIPDNDKCCRPNLVCSRTHKWCKYVF-NH2; disulfide 2-17, 9-23, 16-30) — higher, > 5 µM
- CC[C@H](C)[C@@H]1NC(=O)[C@@H]2CSSC[C@@H]3NC(=O)[C@H](C(C)C)NC(=O)[C@H](CC(C)C)NC(=O)[C@H](CC(N)=O)NC(=O)[C@@H]4CCCN4C(=O)[C@H](CCCNC(=N)N)NC(=O)[C@H](CSSC[C@H](NC(=O)[C@@H](N)CC(=O)O)C(=O)N[C@@H](CC(C)C)C(=O)NCC(=O)N[C@@H](Cc4ccccc4)C(=O)N[C@@H](CCSC)C(=O)N[C@@H](CCCNC(=N)N)C(=O)N[C@@H](CCCCN)C(=O)N2)NC(=O)[C@H](CSSC[C@@H](C(=O)N[C@@H](CCCCN)C(=O)N[C@@H](Cc2ccc(O)cc2)C(=O)N[C@@H](CCC(=O)O)C(=O)N[C@@H](Cc2ccccc2)C(N)=O)NC(=O)[C@H](Cc2c[nH]c4ccccc24)NC(=O)[C@H](CCCCN)NC(=O)[C@H](Cc2cnc[nH]2)NC(=O)[C@H]([C@@H](C)O)NC(=O)[C@H](CCCNC(=N)N)NC(=O)[C@H](CO)NC3=O)NC(=O)[C@H](CCCCN)NC(=O)[C@H](CC(=O)O)NC(=O)[C@H](CC(N)=O)NC(=O)[C@H](CC(=O)O)NC(=O)[C@@H]2CCCN2C1=O (H-DCLGFMRKCIPDNDKCCRPNLVCSRTHKWCKYEF-NH2; disulfide 2-17, 9-23, 16-30) — higher, > 5 µM
- CC[C@H](C)[C@@H]1NC(=O)[C@@H]2CSSC[C@@H]3NC(=O)[C@H](C(C)C)NC(=O)[C@H](CC(C)C)NC(=O)[C@H](CC(N)=O)NC(=O)[C@@H]4CCCN4C(=O)[C@H](CCCNC(=N)N)NC(=O)[C@H](CSSC[C@H](NC(=O)[C@@H](N)CC(=O)O)C(=O)N[C@@H](CC(C)C)C(=O)NCC(=O)N[C@@H](Cc4ccccc4)C(=O)N[C@@H](CCSC)C(=O)N[C@@H](CCCNC(=N)N)C(=O)N[C@@H](CCCCN)C(=O)N2)NC(=O)[C@H](CSSC[C@@H](C(=O)N[C@@H](CCCCN)C(=O)N[C@@H](Cc2ccc(O)cc2)C(=O)N[C@@H](CCCNC(=N)N)C(=O)N[C@@H](Cc2ccccc2)C(N)=O)NC(=O)[C@H](Cc2c[nH]c4ccccc24)NC(=O)[C@H](CCCCN)NC(=O)[C@H](Cc2cnc[nH]2)NC(=O)[C@H]([C@@H](C)O)NC(=O)[C@H](CCCNC(=N)N)NC(=O)[C@H](CO)NC3=O)NC(=O)[C@H](CCCCN)NC(=O)[C@H](CC(=O)O)NC(=O)[C@H](CC(N)=O)NC(=O)[C@H](CC(=O)O)NC(=O)[C@@H]2CCCN2C1=O (H-DCLGFMRKCIPDNDKCCRPNLVCSRTHKWCKYRF-NH2; disulfide 2-17, 9-23, 16-30) — higher, > 5 µM
- CC[C@H](C)[C@@H]1NC(=O)[C@@H]2CSSC[C@@H]3NC(=O)[C@H](C(C)C)NC(=O)[C@H](CC(C)C)NC(=O)[C@H](CC(N)=O)NC(=O)[C@@H]4CCCN4C(=O)[C@H](CCCNC(=N)N)NC(=O)[C@H](CSSC[C@H](NC(=O)[C@@H](N)CCCNC(=N)N)C(=O)N[C@@H](CC(C)C)C(=O)NCC(=O)N[C@@H](Cc4ccccc4)C(=O)N[C@@H](CCSC)C(=O)N[C@@H](CCCNC(=N)N)C(=O)N[C@@H](CCCCN)C(=O)N2)NC(=O)[C@H](CSSC[C@@H](C(=O)N[C@@H](CCCCN)C(=O)N[C@@H](Cc2ccc(O)cc2)C(=O)N[C@H](C(=O)N[C@@H](Cc2ccccc2)C(N)=O)C(C)C)NC(=O)[C@H](Cc2c[nH]c4ccccc24)NC(=O)[C@H](CCCCN)NC(=O)[C@H](Cc2cnc[nH]2)NC(=O)[C@H]([C@@H](C)O)NC(=O)[C@H](CCCNC(=N)N)NC(=O)[C@H](CO)NC3=O)NC(=O)[C@H](CCCCN)NC(=O)[C@H](CC(=O)O)NC(=O)[C@H](CC(N)=O)NC(=O)[C@H](CC(=O)O)NC(=O)[C@@H]2CCCN2C1=O (H-RCLGFMRKCIPDNDKCCRPNLVCSRTHKWCKYVF-NH2; disulfide 2-17, 9-23, 16-30) — higher, > 5 µM
